Test results: ChEMBL document CHEMBL4196014, “Highly convergent synthesis and antiviral activity of (E)-but-2-enyl nucleoside phosphonoamidates” (Eur J Med Chem, 2018)
The source made the active and inactive calls. The calls are words filed in the database; no cut-off is given here.

Columns and labels:
Human alphaherpesvirus 3 [1] = test: Antiviral activity against thymidine kinase deficient Varicella zoster virus 07/1 infected in HEL cells assessed as reduction in viral plaque formation; assay type: functional, organism-based; details: Human alphaherpesvirus 3, 07/1, HEL
How it was run: (§1)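 Confluent cultures were inoculated with 20 PFU of virus with compound at varying concentrations (100, 20, … μM). Plaques were counted once plaque formation was complete in untreated infected controls.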

Human betaherpesvirus 5 [2] = test: Antiviral activity against Human cytomegalovirus Davis infected in HEL cells assessed as reduction in viral cytopathic effect; assay type: functional, organism-based; details: Human betaherpesvirus 5, Davis
How it was run: (§2)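 Confluent cell monolayers were infected with 100 CCID50 of virus (1 CCID50 is the dose infecting 50% of cultures) with test compound at varying concentrations (100, 20, … μM). CPE was scored once it was complete in untreated infected controls.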

Human coronavirus 229E = test: Antiviral activity against Human coronavirus 229E infected in HEL cells assessed as reduction in viral cytopathic effect; assay type: functional, organism-based; how it was run: as §2
Sindbis virus = test: Antiviral activity against Sindbis virus infected in African green monkey Vero cells assessed as reduction in viral cytopathic effect; assay type: functional, organism-based; how it was run: as §2
Human betaherpesvirus 5 [3] = test: Antiviral activity against Human cytomegalovirus AD169 infected in HEL cells assessed as reduction in viral cytopathic effect; assay type: functional, organism-based; details: Human betaherpesvirus 5, AD169, HEL; how it was run: as §2
Vaccinia virus = test: Antiviral activity against Vaccinia virus infected in HEL cells assessed as reduction in viral cytopathic effect; assay type: functional, organism-based; details: Orthopoxvirus vaccinia; how it was run: as §2
[4] = Cytotoxicity against HEL cells assessed as alteration of cell morphology by microscopic method; assay type: cell-based; details: human
How it was run: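 MCC is the lowest compound concentration giving a microscopically visible alteration of cell morphology.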

Coxsackievirus B4 [5] = test: Antiviral activity against Coxsackievirus B4 infected in African green monkey Vero cells assessed as reduction in viral cytopathic effect; assay type: functional, organism-based; how it was run: as §2
[6] = system: Respiratory syncytial virus; test: Antiviral activity against Respiratory syncytial virus infected in human HeLa cells assessed as reduction in viral cytopathic effect; assay type: functional, organism-based; how it was run: as §2
Human alphaherpesvirus 3 [7] = test: Antiviral activity against Varicella zoster virus Oka infected in HEL cells assessed as reduction in viral plaque formation; assay type: functional, organism-based; details: Human alphaherpesvirus 3, strain Oka vaccine; how it was run: as §1
Influenza A virus = test: Antiviral activity against Influenza A virus (H1N1) infected in MDCK cells assessed as reduction in viral cytopathic effect; assay type: functional, organism-based
How it was run: (§3)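 Nearly confluent MDCK cultures were infected with 100 CCID50 of virus with compound at varying concentrations (100, 20, … μM). CPE was scored when complete in untreated infected controls.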

Human alphaherpesvirus 1 [8] = test: Antiviral activity against Human simplex virus 1 KOS infected in HEL cells assessed as reduction in viral cytopathic effect; assay type: functional, organism-based; details: Human alphaherpesvirus 1, KOS; how it was run: as §2
[9] = system: Mammalian orthoreovirus 1; test: Antiviral activity against Reovirus-1 infected in African green monkey Vero cells assessed as reduction in viral cytopathic effect; assay type: functional, organism-based; how it was run: as §2
Influenza B virus = test: Antiviral activity against Influenza B virus infected in MDCK cells assessed as reduction in viral cytopathic effect; assay type: functional, organism-based; how it was run: as §3
[10] = system: Human immunodeficiency virus 1; test: Antiviral activity against Human immunodeficiency virus 1 LAV1 infected in primary human PBM cells after 6 days by reverse transcriptase activity-based assay; assay type: functional, organism-based
[11] = system: Vesicular stomatitis virus; test: Antiviral activity against Vesicular stomatitis virus infected in human HeLa cells assessed as reduction in viral cytopathic effect; assay type: functional, organism-based; how it was run: as §2
Human alphaherpesvirus 2 = test: Antiviral activity against Human simplex virus 2 G infected in HEL cells assessed as reduction in viral cytopathic effect; assay type: functional, organism-based; details: Human alphaherpesvirus 2, strain G; how it was run: as §2
Human alphaherpesvirus 1 [12] = test: Antiviral activity against thymidine kinase deficient acyclovir-resistant Human simplex virus 1 KOS infected in HEL cells assessed as reduction in viral cytopathic effect; assay type: functional, organism-based; details: Human alphaherpesvirus 1, KOS; how it was run: as §2
Influenza A virus H3N2 = test: Antiviral activity against Influenza A virus H3N2 infected in MDCK cells assessed as reduction in viral cytopathic effect; assay type: functional, organism-based; how it was run: as §3
Human respirovirus 3 = test: Antiviral activity against Human parainfluenza virus 3 infected in African green monkey Vero cells assessed as reduction in viral cytopathic effect; assay type: functional, organism-based; how it was run: as §2
Coxsackievirus B4 [13] = test: Antiviral activity against Human coxsackievirus B4 infected in human HeLa cells assessed as reduction in viral cytopathic effect; assay type: functional, organism-based; how it was run: as §2
HEL = test: Cytostatic activity against HEL cells after 3 days by Coulter counting method; assay type: cell-based; details: human, 72 h
How it was run: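 HEL cells were seeded at 5 × 10^3 cells/well and grown for 24 h, then given medium with graded compound concentrations. After 3 days at 37 °C, cells were counted with a Coulter counter.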

[14] = Selectivity index, ratio of CC50 for HEL cells to EC50 for Varicella zoster virus Oka infected in HEL cells; assay type: toxicity, cell-based; details: human, read-out: Ratio CC50/EC50
How it was run: (§4)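 SI is CC50 divided by EC50. CC50 comes from the 3-day HEL Coulter-counter growth assay. EC50 comes from the VZV plaque-reduction assay (20 PFU inoculum).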

[15] = Selectivity index, ratio of CC50 for HEL cells to EC50 for thymidine kinase deficient Varicella zoster virus 07/1 infected in HEL cells; assay type: toxicity, cell-based; details: human, read-out: Ratio CC50/EC50; how it was run: as §4

Compound: C[C@H](NP(=O)(C/C=C/Cn1cc(Cl)c(=O)[nH]c1=O)Oc1ccccc1)C(=O)OCc1ccccc1 (stereo partly specified)
- EC50 (Human alphaherpesvirus 3 [1]): 20 µM
- EC50 (Human betaherpesvirus 5 [2]): > 20 µM
- EC50 (Human coronavirus 229E): 8.9 µM
- Activity (Sindbis virus): inactive
- EC50 (Human betaherpesvirus 5 [3]): > 20 µM
- EC50 (Vaccinia virus): > 100 µM
- MCC [4]: ≥ 100 µM
- Activity (Coxsackievirus B4 [5]): inactive
- Activity [6]: inactive
- EC50 (Human alphaherpesvirus 3 [7]): 44.7 µM
- Activity (Influenza A virus): inactive
- EC50 (Human alphaherpesvirus 1 [8]): 43 µM
- Activity [9]: inactive
- Activity (Influenza B virus): inactive
- Activity [10]: inactive
- Activity [11]: inactive
- EC50 (Human alphaherpesvirus 2): 40 µM
- EC50 (Human alphaherpesvirus 1 [12]): 24 µM
- Activity (Influenza A virus H3N2): inactive
- Activity (Human respirovirus 3): inactive
- Activity (Coxsackievirus B4 [13]): inactive

Compound: C[C@H](NP(=O)(C/C=C/Cn1cc(F)c(=O)[nH]c1=O)Oc1ccccc1)C(=O)OCc1ccccc1 (stereo partly specified)
- EC50 (Human alphaherpesvirus 3 [1]): > 100 µM
- EC50 (Human betaherpesvirus 5 [2]): > 20 µM
- EC50 (Human coronavirus 229E): 45 µM
- Activity (Sindbis virus): inactive
- EC50 (Human betaherpesvirus 5 [3]): > 20 µM
- EC50 (Vaccinia virus): > 100 µM
- MCC [4]: ≥ 100 µM
- Activity (Coxsackievirus B4 [5]): inactive
- Activity [6]: inactive
- EC50 (Human alphaherpesvirus 3 [7]): > 100 µM
- Activity (Influenza A virus): inactive
- EC50 (Human alphaherpesvirus 1 [8]): > 100 µM
- Activity [9]: inactive
- Activity (Influenza B virus): inactive
- Activity [10]: inactive
- Activity [11]: inactive
- EC50 (Human alphaherpesvirus 2): > 100 µM
- EC50 (Human alphaherpesvirus 1 [12]): 79 µM
- Activity (Influenza A virus H3N2): inactive
- Activity (Human respirovirus 3): inactive
- Activity (Coxsackievirus B4 [13]): inactive

Compound: Nc1nc(O)c2ncn(COC(CO)CO)c2n1 [GANCICLOVIR]
- EC50 (Human betaherpesvirus 5 [2]): 4.05 µM
- EC50 (Human betaherpesvirus 5 [3]): 5.63 µM
- MCC [4]: ≥ 350 µM
- CC50 (HEL): > 350 µM

Compound: CCCCCCCCCCCCCCCOCCCOP(=O)(C/C=C/Cn1cc(C)c(=O)[nH]c1=O)OCOC(=O)OC(C)C (stereo unspecified)
- EC50 (Human alphaherpesvirus 3 [1]): > 6 µM
- EC50 (Human betaherpesvirus 5 [2]): > 6 µM
- Activity (Sindbis virus): inactive
- EC50 (Human betaherpesvirus 5 [3]): > 6 µM
- MCC [4]: 30 µM
- Activity (Coxsackievirus B4 [5]): inactive
- Activity [6]: inactive
- CC50 (HEL): 14.7 µM
- EC50 (Human alphaherpesvirus 3 [7]): > 6 µM
- Activity (Influenza A virus): inactive
- EC50 (Human alphaherpesvirus 1 [8]): > 152 µM
- Activity [9]: inactive
- Activity (Influenza B virus): inactive
- Activity [10]: inactive
- Activity [11]: inactive
- EC50 (Human alphaherpesvirus 2): > 152 µM
- EC50 (Human alphaherpesvirus 1 [12]): > 152 µM
- Activity (Influenza A virus H3N2): inactive
- Activity (Human respirovirus 3): inactive
- Activity (Coxsackievirus B4 [13]): inactive

Compound: Cc1cn(C/C=C/C[P@@](=O)(N[C@@H](C)C(=O)OCc2ccccc2)Oc2ccccc2)c(=O)[nH]c1=O
- EC50 (Human alphaherpesvirus 3 [1]): 0.39 µM
- EC50 (Human betaherpesvirus 5 [2]): 52.5 µM
- EC50 (Human coronavirus 229E): 60 µM
- Activity (Sindbis virus): inactive
- EC50 (Human betaherpesvirus 5 [3]): 34.2 µM
- selectivity ratio [14]: 93
- MCC [4]: > 100 µM
- Activity (Coxsackievirus B4 [5]): inactive
- Activity [6]: inactive
- CC50 (HEL): 55 µM
- EC50 (Human alphaherpesvirus 3 [7]): 0.59 µM
- Activity (Influenza A virus): inactive
- EC50 (Human alphaherpesvirus 1 [8]): 11.5 µM
- Activity [9]: inactive
- Activity (Influenza B virus): inactive
- Activity [10]: inactive
- selectivity ratio [15]: 141
- Activity [11]: inactive
- EC50 (Human alphaherpesvirus 2): 2.9 µM
- EC50 (Human alphaherpesvirus 1 [12]): 4.1 µM
- Activity (Influenza A virus H3N2): inactive
- Activity (Human respirovirus 3): inactive
- Activity (Coxsackievirus B4 [13]): inactive

Compound: Nc1nc2c(ncn2COCCO)c(=O)[nH]1 [ACYCLOVIR]
- EC50 (Vaccinia virus): > 250 µM
- MCC [4]: > 440 µM
- CC50 (HEL): > 440 µM
- EC50 (Human alphaherpesvirus 1 [8]): 1.2 µM
- EC50 (Human alphaherpesvirus 2): 0.7 µM
- EC50 (Human alphaherpesvirus 1 [12]): 94 µM

Compound: CCCCCCCCCCCCCCCOCCCOP(=O)(O)C/C=C/Cn1cc(C)c(=O)[nH]c1=O
- EC50 (Human alphaherpesvirus 3 [1]): 20.5 µM
- EC50 (Human betaherpesvirus 5 [2]): 13.5 µM
- Activity (Sindbis virus): inactive
- EC50 (Human betaherpesvirus 5 [3]): > 39 µM
- EC50 (Vaccinia virus): > 37 µM
- MCC [4]: 184 µM
- Activity (Coxsackievirus B4 [5]): inactive
- Activity [6]: inactive
- CC50 (HEL): 76 µM
- EC50 (Human alphaherpesvirus 3 [7]): 19.4 µM
- Activity (Influenza A virus): inactive
- EC50 (Human alphaherpesvirus 1 [8]): > 37 µM
- Activity [9]: inactive
- Activity (Influenza B virus): inactive
- Activity [10]: inactive
- Activity [11]: inactive
- EC50 (Human alphaherpesvirus 2): > 37 µM
- EC50 (Human alphaherpesvirus 1 [12]): > 37 µM
- Activity (Influenza A virus H3N2): inactive
- Activity (Human respirovirus 3): inactive
- Activity (Coxsackievirus B4 [13]): inactive
